Assay results published in ChEMBL document CHEMBL1773023, “Potent and selective phosphopeptide mimetic prodrugs targeted to the Src homology 2 (SH2) domain of signal transducer and activator of transcription 3” (J Med Chem, 2011).
pIC50: −log10 of the molar value. Calls of active or inactive are those of the source. No cut-off for these calls is given here.

What was measured:
[1] = molecular target: T1, Signal transducer and activator of transcription 3 (Homo sapiens, UniProt P40763); assay: Inhibition of IL6-induced SH2 domain of Stat3 phosphorylation at Tyr705 in human A375 cells up to 10 uM treated 1.5 hrs before IL6 challenge measured after 30 mins by Western blotting; type: cell-based; conditions: A-375
T1 sequence (P40763 whole entry, the tested form may be a part): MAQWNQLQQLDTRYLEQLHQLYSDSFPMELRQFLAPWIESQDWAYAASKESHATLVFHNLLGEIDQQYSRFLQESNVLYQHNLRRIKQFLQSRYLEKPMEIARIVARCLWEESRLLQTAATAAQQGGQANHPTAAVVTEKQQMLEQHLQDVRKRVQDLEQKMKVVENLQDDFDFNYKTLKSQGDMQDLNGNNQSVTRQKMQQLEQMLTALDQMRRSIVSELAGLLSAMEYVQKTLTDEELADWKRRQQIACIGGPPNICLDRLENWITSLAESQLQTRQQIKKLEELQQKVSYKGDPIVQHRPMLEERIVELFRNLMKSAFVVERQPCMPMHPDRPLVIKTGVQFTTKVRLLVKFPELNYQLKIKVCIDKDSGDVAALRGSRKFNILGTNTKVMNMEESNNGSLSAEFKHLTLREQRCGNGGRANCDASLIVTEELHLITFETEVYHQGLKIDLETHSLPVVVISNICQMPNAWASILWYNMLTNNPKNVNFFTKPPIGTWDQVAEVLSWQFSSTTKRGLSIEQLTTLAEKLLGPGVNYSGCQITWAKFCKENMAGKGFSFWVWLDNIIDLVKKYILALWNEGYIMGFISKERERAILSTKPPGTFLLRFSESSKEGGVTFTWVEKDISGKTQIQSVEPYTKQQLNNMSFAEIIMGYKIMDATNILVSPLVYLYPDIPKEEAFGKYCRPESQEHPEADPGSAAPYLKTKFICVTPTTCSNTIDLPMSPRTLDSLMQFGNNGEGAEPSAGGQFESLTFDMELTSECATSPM
Outline: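 Hey, MeWo and A375 cells (3×10^5/well, RPMI1640, overnight, fresh medium) given increasing prodrug concentrations for 2 h, with IL-6 10 ng/mL during the final 30 min; pStat3 and total Stat3 by Western blot.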

[2] = molecular target: T1, Signal transducer and activator of transcription 3; assay: Inhibition of SH2 domain of Stat3 constitutive phosphorylation at Tyr705 in human MDA-MB-468 cells at 0.1 uM after 2 hrs by Western blotting; type: cell-based
Outline: (§1)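 MDA-MB-468 cells (4×10^5/well, DMEM 10% FCS, overnight) given prodrug from freshly made 10 mM DMSO stock for 2 h. Lysates in Hepes pH 7.4 Triton buffer with phosphatase/protease inhibitors; 12 μg protein on 8% SDS-PAGE, PVDF, probed for pStat3 Y705 by ECL, then stripped and reprobed for total Stat3.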

[3] = molecular target: T1, Signal transducer and activator of transcription 3; assay: Inhibition of SH2 domain of Stat3 constitutive phosphorylation at Tyr705 in human MDA-MB-468 cells at 0.5 uM after 2 hrs by Western blotting; type: cell-based; outline: as §1
[4] = molecular target: T1, Signal transducer and activator of transcription 3; assay: Inhibition of SH2 domain of Stat3 constitutive phosphorylation at Tyr705 in human MDA-MB-468 cells at 5 uM after 4 hrs by Western blotting; type: cell-based
Outline: (§2)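 MDA-MB-468 cells given a single 5 μM prodrug dose and harvested at set times; pTyr705 and total Stat3 by Western blot of 12 μg lysate protein on 8% SDS-PAGE.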

[5] = molecular target: T1, Signal transducer and activator of transcription 3; assay: Inhibition of SH2 domain of Stat3 constitutive phosphorylation at Tyr705 in human MDA-MB-468 cells at 5 uM after 8 hrs by Western blotting; type: cell-based; outline: as §2
[6] = molecular target: T1, Signal transducer and activator of transcription 3; assay: Inhibition of SH2 domain of Stat3 constitutive phosphorylation at Tyr705 in human MDA-MB-468 cells at 5 uM after 16 hrs by Western blotting; type: cell-based; outline: as §2
[7] = molecular target: T2, Signal transducer and activator of transcription 5A (Homo sapiens) (UniProt P42229); assay: Inhibition of EGF-induced SH2 domain of Stat5 phosphorylation at Tyr694 in human MDA-MB-468 cells at 5 uM treated 1.5 hrs before EGF challenge measured after 30 mins by Western blotting; type: cell-based
T2 sequence (whole entry): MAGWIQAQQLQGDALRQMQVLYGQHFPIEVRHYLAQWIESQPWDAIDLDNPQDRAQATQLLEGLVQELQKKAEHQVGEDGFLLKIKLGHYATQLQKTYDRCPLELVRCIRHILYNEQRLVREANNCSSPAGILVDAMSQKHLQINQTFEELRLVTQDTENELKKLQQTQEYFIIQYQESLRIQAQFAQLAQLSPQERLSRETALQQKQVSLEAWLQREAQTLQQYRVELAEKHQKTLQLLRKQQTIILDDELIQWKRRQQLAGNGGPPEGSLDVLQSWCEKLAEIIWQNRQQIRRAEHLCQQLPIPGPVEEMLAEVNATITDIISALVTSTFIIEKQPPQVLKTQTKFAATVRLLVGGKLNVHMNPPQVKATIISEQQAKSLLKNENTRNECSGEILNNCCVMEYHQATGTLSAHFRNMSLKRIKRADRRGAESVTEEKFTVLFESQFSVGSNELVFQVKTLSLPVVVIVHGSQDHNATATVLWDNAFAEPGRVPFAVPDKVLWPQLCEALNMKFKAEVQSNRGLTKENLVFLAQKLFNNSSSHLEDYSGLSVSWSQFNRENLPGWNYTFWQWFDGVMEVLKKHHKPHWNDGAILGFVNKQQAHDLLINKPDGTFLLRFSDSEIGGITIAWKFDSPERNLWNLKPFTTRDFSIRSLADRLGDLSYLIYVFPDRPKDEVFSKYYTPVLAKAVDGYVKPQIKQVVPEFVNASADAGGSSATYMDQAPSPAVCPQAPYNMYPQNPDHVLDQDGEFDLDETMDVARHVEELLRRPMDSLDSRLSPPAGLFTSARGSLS
Outline: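 MDA-MB-468 cells pretreated 1.5 h with prodrug (5 μM), then EGF 100 ng/mL for 30 min; lysates split onto three PVDF blots probed for phospho/total Stat3, pSer473/total Akt, and phospho/total Stat5.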

MDA-MB-468 [8] = assay: Selectivity ratio of inhibition of IFNgamma-induced Stat1 phosphorylation at Tyr701 to inhibition of EGF-induced SH2 domain of Stat3 phosphorylation at Tyr705 in human MDA-MB-468 cells; type: cell-based
[9] = molecular target: MAP kinase p38 (Homo sapiens) (UniProt O15264+Q15759+Q16539+P53778); assay: Inhibition of p38 MAPK phosphorylation in human HCC-827 cells at 5 uM after up to 24 hrs by Western blotting; type: cell-based
[10] = molecular target: RAC-alpha serine/threonine-protein kinase (Homo sapiens) (UniProt P31749); assay: Inhibition of Akt phosphorylation at Ser473 in human HCC-827 cells at 5 uM after up to 24 hrs by Western blotting; type: cell-based
Sequence of RAC-alpha serine/threonine-protein kinase (Homo sapiens) (P31749 whole entry): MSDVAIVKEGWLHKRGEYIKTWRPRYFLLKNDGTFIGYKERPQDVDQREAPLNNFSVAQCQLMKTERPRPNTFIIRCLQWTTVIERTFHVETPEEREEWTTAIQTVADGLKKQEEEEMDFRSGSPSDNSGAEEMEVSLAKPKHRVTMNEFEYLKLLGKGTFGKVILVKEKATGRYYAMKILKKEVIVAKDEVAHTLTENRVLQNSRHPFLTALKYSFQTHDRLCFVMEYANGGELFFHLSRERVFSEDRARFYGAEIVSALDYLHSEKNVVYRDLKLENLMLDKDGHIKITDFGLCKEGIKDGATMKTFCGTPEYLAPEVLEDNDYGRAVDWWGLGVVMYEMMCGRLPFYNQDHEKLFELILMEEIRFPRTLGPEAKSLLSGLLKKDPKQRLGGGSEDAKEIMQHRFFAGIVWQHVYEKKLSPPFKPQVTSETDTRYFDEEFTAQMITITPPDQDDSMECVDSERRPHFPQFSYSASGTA

MDA-MB-468 [11] = assay: Decrease of cyclin D1 gene expression in human MDA-MB-468 cells at 5 uM; type: functional, cell-based
MDA-MB-468 [12] = assay: Decrease of Bcl-xl gene expression in human MDA-MB-468 cells at 5 uM; type: functional, cell-based
[13] = molecular target: T1, Signal transducer and activator of transcription 3; assay: Inhibition of SH2 domain of Stat3 phosphorylation at Tyr705 in human HCC-827 cells at 5 uM after 4 hrs by Western blotting; type: cell-based
Outline: (§3)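 HCC-827 NSCLC cells treated with 5 μM prodrug and sampled over a time course from 10 min to 24 h; pStat3 by Western blot.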

[14] = molecular target: T1, Signal transducer and activator of transcription 3; assay: Inhibition of SH2 domain of Stat3 phosphorylation at Tyr705 in human HCC-827 cells at 5 uM after 24 hrs by Western blotting; type: cell-based; outline: as §3
MCF7 = assay: Cytotoxicity against human MCF7 cells after 72 hrs by SRB assay; type: functional, cell-based; conditions: MCF7, 72 h
Outline: (§4)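 Cancer cell lines (MCF-7, SKOV3-ip, HCC-827) dosed daily with prodrug for three days; viability by SRB assay.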

[15] = Cytotoxicity against human SKOV3ip cells after 72 hrs by SRB assay; type: functional, cell-based; conditions: SKOV3-ip; outline: as §4
[16] = Cytotoxicity against human HCC827 cells after 72 hrs by SRB assay; type: functional, cell-based; conditions: HCC827, 72 h; outline: as §4
A549 = assay: Cytotoxicity against human A549 cells assessed as cell growth inhibition at 5 to 10 uM after 72 hrs by MTT assay; type: functional
Outline: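 Cell lines with constitutive Stat3 phosphorylation (melanoma, NSCLC) exposed to prodrug at 5–10 μM. Percent growth inhibition recorded.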

[17] = molecular target: T1, Signal transducer and activator of transcription 3; assay: Inhibition of SH2 domain of Stat3 phosphorylation at Tyr705 in human SKOV3-ip cells up to 10 uM by Western blotting
[18] = molecular target: T1, Signal transducer and activator of transcription 3; assay: Inhibition of constitutive SH2 domain of Stat3 phosphorylation at Tyr705 in human SKOV3-ip cells at 1 uM measured after 2 hrs by Western blotting

- inhibition [1]: Active
- inhibition [2]: Active
- inhibition [3]: Active
- inhibition [4]: Active
- inhibition [5]: Active
- inhibition [6]: inactive
- inhibition [7]: inactive
- inhibition [9]: inactive
- inhibition [10]: inactive
- inhibition [13]: Active
- inhibition [14]: Active
- inhibition [17]: Active
- inhibition [18]: Active
SMILES: C/C(=C\C(=O)N[C@H]1CCc2cccc3c2N(C1=O)[C@H](C(=O)N[C@H](C)CCC(N)=O)C3)c1ccc(C(F)(F)P(=O)(OCOC(=O)C(C)(C)C)OCOC(=O)C(C)(C)C)cc1
- Ratio (MDA-MB-468 [8]): 10
- Activity (MDA-MB-468 [11]): inactive
- Activity (MDA-MB-468 [12]): inactive
- pIC50 (MCF7): < 4.52
- pIC50 [15]: < 4.52
- pIC50 [16]: < 4.52
- growth inhibition (GI) (A549): <20%
